In ChEMBL document CHEMBL4265929, “4-Hydroxy-1,2,3-triazole moiety as bioisostere of the carboxylic acid function: a novel scaffold to probe the orthosteric γ-aminobutyric acid receptor binding site” (Eur J Med Chem, 2018):

How the values were obtained:
[1] = Ionization constant, pKa of the compound; assay type: physicochemical
Outline: (§1)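 Potentiometric titration of about 1 mM aqueous compound, ionic strength 0.15 M KCl. Solution acidified to pH 1.8 with 0.5 N HCl, then titrated with standardized 0.5 N KOH to pH 12.2 at 25 °C under argon. pKa taken as mean of four titrations.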

[2] = Displacement of [3H]muscimol from GABAA receptor in Sprague-Dawley rat brain synaptic membranes after 60 mins by Topcount scintillation counting method
Outline: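 Synaptic membranes from male SPRD rat cortex and central hemispheres, washed four times (50 mM Tris-HCl pH 7.4, 48,000g, 4 °C). Membranes (70–80 µg protein) incubated with [3H]muscimol (5 nM final) and graded compound concentrations, 60 min, 0 °C. GF/C filtration, scintillation counting. Non-specific binding with 1.0 mM GABA. Triplicates, ≥3 experiments. IC50 converted to Ki (modified Cheng–Prusoff); mean pKi ± SEM.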

[3] = Ionization constant, pKa of the compound in methanol by diode array detection method; assay type: physicochemical
[4] = Ionization constant, pKa of the compound in KCl at pH 1.8 by potentiometric titration method; assay type: physicochemical; outline: as §1

Row | SMILES | pKa [1] | Ki [2] [µM] | pKa [3] | pKa [4] | pKi [2]
1 | On1cc(C2CCNCC2)cn1 | 5.4 | 10 |  |  | 
2 | Oc1cc(C2CCNCC2)[nH]n1 |  | > 100 | 6.7 |  | 
3 | Cn1nc(O)c(CCN)n1 |  | > 100 |  | 5.92 | 
4 | Oc1nn(C2CCNCC2)nc1CCC(c1ccccc1)c1ccccc1 |  | > 100 |  |  | 
5 | Oc1nn(C2CCNCC2)nc1Cc1ccc2ccccc2c1 |  | 3.3 |  |  | 5.49
6 | NCCc1nsnc1O |  | 75 |  | 4.54 | 4.13
7 | Oc1nnn(C2CCNCC2)c1Cc1ccc2ccccc2c1 |  | 2.4 |  |  | 5.62
8 | Oc1cnn(C2CCNCC2)n1 |  | > 100 |  | 6.36 | 
9 | Oc1cn(C2CCNCC2)nn1 |  | 55 |  | 6.51 | 4.26
10 | Oc1nnn(C2CCNCC2)c1CCC(c1ccccc1)c1ccccc1 |  | 1.6 |  |  | 5.8
